What was measured:
[1] = tested on: SGC-7901 cells; test: Cytotoxicity assay; assay type: cell-based, Human; conditions: SGC-7901, MTT, n=3
How it was run: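 SGC-7901 cells were grown in RPMI-1640 with 10% FBS, 1% penicillin and 1% streptomycin at 37°C, 5% CO2. Log-phase cells were seeded in triplicate at 1.0×10^4 cells/well overnight. Free drug or liposomal test formulations (1.0–100.0 µg/mL drug) were added for 24, 48 or 72 h. MTT (5.0 mg/mL stock) was added for 4 h, then DMSO, and OD read at 490 nm. IC50 was derived from viability.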

[2] = Pharmacokinetics in plasma; assay type: in vivo; conditions: ICR mice, single 10.0 mg/kg iv
[3] = Biodistribution in major organs; assay type: in vivo; conditions: ICR mice, single 10.0 mg/kg iv

## O=C1[O][Pt]2([NH][C@@H]3CCCC[C@H]3[NH]2)[O]C1=O (relative stereo) [OXA, (1R-trans)-(1,2-cyclohexanediamine-N,N’)[oxalic acid (2-)-O,O’] platinum]
[1]; 48 h
  IC50: 15.87 ± 0.27 µg/mL
[1]; 72 h
  IC50: 14.17 ± 0.14 µg/mL
[2]
  last time at which OXA was detectable in plasma (undetectable after): 8 h
[2]; 0.08 h
  plasma concentration of OXA: 28590 ± 920 ng/mL
[2]; 0.17 h
  plasma concentration of OXA: 25030 ± 320 ng/mL
[2]; 0.50 h
  plasma concentration of OXA: 4490 ± 350 ng/mL
[2]; 1 h
  plasma concentration of OXA: 3200 ± 100 ng/mL
[2]; 2 h
  plasma concentration of OXA: 2860 ± 240 ng/mL
[2]; 4 h
  plasma concentration of OXA: 1990 ± 120 ng/mL
[2]; 6 h
  plasma concentration of OXA: 1500 ± 700 ng/mL
[2]; 8 h
  plasma concentration of OXA: 640 ± 110 ng/mL
[2]; plasma, n=3
  CL: 5.53 ± 1.5 mL/min/kg
  CLz: 5.85 ± 0.217 mL/min/kg
  K10: 1.319 ± 0.250 h⁻¹
  K12: 5.632 ± 0.360 h⁻¹
  K21: 0.828 ± 0.070 h⁻¹
  MRT(0-t): 2.535 ± 0.520 H
  MRT(0-∞): 4.319 ± 0.130 H
  T1/2z: 4.995 ± 0.360 H
  Tmax: 0.250 ± 0.015 H
  t1/2α: 0.215 ± 0.077 H
  t1/2β (elimination half-life): 3.214 ± 0.420 H
[3]; 0.5 h
  OXA concentration in heart: 8.59 ± 0.06 µg/g
  OXA concentration in kidneys: 8.73 ± 0.45 µg/g
  OXA concentration in liver: 14.00 ± 0.30 µg/g
  OXA concentration in lungs: 4.60 ± 0.13 µg/g
  OXA concentration in spleen: 14.27 ± 0.44 µg/g
[3]; 1 h
  OXA concentration in heart: 10.27 ± 0.44 µg/g
  OXA concentration in kidneys: 4.02 ± 0.61 µg/g
  OXA concentration in liver: 12.49 ± 0.56 µg/g
  OXA concentration in lungs: 3.70 ± 0.22 µg/g
  OXA concentration in spleen: 13.40 ± 0.80 µg/g
[3]; 2 h
  OXA concentration in heart: 6.79 ± 0.40 µg/g
  OXA concentration in kidneys: 2.85 ± 0.27 µg/g
  OXA concentration in liver: 12.50 ± 0.58 µg/g
  OXA concentration in lungs: 4.35 ± 0.63 µg/g
  OXA concentration in spleen: 13.21 ± 0.22 µg/g
[3]; 4 h
  OXA concentration in heart: 5.55 ± 0.45 µg/g
  OXA concentration in kidneys: 2.36 ± 0.70 µg/g
  OXA concentration in liver: 10.91 ± 1.56 µg/g
  OXA concentration in lungs: 4.98 ± 0.18 µg/g
  OXA concentration in spleen: 10.35 ± 1.53 µg/g
[3]; 6 h
  OXA concentration in heart: 4.22 ± 0.14 µg/g
  OXA concentration in kidneys: 2.84 ± 0.25 µg/g
  OXA concentration in liver: 8.87 ± 0.40 µg/g
  OXA concentration in lungs: 4.54 ± 0.90 µg/g
  OXA concentration in spleen: 10.56 ± 0.56 µg/g
[3]; 8 h
  OXA concentration in heart: 3.26 ± 0.34 µg/g
  OXA concentration in kidneys: 2.65 ± 0.12 µg/g
  OXA concentration in liver: 7.06 ± 0.44 µg/g
  OXA concentration in lungs: 3.94 ± 0.12 µg/g
  OXA concentration in spleen: 4.81 ± 0.33 µg/g
[3]; n=3
  AUC(0-t), heart: 48.080 ± 1.690 µg·h/g
  AUC(0-t), kidneys: 27.380 ± 1.870 µg·h/g
  AUC(0-t), liver: 87.870 ± 1.360 µg·h/g
  AUC(0-t), lungs: 34.130 ± 1.960 µg·h/g
  AUC(0-t), spleen: 118.170 ± 4.560 µg·h/g
  AUC(0-∞), heart: 68.591 ± 5.210 µg·h/g
  AUC(0-∞), kidneys: 69.442 ± 5.640 µg·h/g
  AUC(0-∞), liver: 161.538 ± 3.960 µg·h/g
  AUC(0-∞), lungs: 106.955 ± 9.140 µg·h/g
  AUC(0-∞), spleen: 128.580 ± 9.360 µg·h/g
  MRT, heart: 5.574 ± 0.980 h
  MRT, kidneys: 16.594 ± 2.220 h
  MRT, liver: 9.330 ± 1.020 h
  MRT, lungs: 17.707 ± 1.990 h
  MRT, spleen: 5.990 ± 0.230 h

Source: article PMC8712509 (International Journal of Nanomedicine, 2021)
